# Results of several laboratories.
# Lines come from different studies, so protocols differ.
# Target: Tyrosine-protein kinase FRK (FRK, Homo sapiens, UniProt P42685)
SMILES,observed,technique,tested at,remaining binding [%]
CN1CCN(c2cnc3c(C4CCN(C(=O)c5ccc(OC(F)(F)F)cc5N)CC4)ncnc3c2)CC1,cell-free assay,competition with immobilised ligand,1 µM,100
O=C(NCC1CCOCC1)c1n[nH]cc1NC(=O)c1c(F)cccc1F,binding,competition with immobilised ligand,1 µM,100
N[C@@H]1CCN(c2nccc(-c3cnn4ncccc34)n2)C1,binding,,1 µM,97
FC(F)(F)Oc1cccc(-c2cnc3ccc(-c4ccncc4)nn23)c1,cell-free assay,competition with immobilised ligand,5 µM,59
O=C(c1ccc(Nc2ncc(Cl)c(-c3ccc(Cl)s3)n2)cc1)N1CCC(N2CCCC2)CC1,binding,competition with immobilised ligand,1 µM,97
COc1ccc2c(c1)O[C@@H](c1ccc(OC)c(OC)c1)C[C@H]2NC(=O)C1(c2ccc3c(c2)OC(F)(F)O3)CC1,cell-free assay,competition with immobilised ligand,1 µM,100
O=C(NCCCN1CCOCC1)c1ccc(Nc2nccc(-c3cc4ccccc4s3)n2)cc1,binding,competition with immobilised ligand,1 µM,99
CN(CCCC(F)(F)F)c1nccc(-c2cnn3ncccc23)n1,binding,,1 µM,93
O=C(NCCCN1CCOCC1)c1ccc(Nc2ncc(Cl)c(-c3ccc(Cl)s3)n2)cc1,binding,competition with immobilised ligand,1 µM,100
CN(C)c1nccc(-c2cnn3ncccc23)n1,binding,competition with immobilised ligand,1 µM,100
CCN1CCN(Cc2ccc(C(=O)Nc3ccc(C)c(Oc4ccc5c(c4)CC(=O)N5)c3)cc2C(F)(F)F)CC1,binding,competition with immobilised ligand,1 µM,13
CN(c1nccc(-c2cnn3ncccc23)n1)C1CC1,binding,,1 µM,85
CCCOc1ccc([C@H]2[C@H](C(=O)O)[C@@H](c3ccc4c(c3)OCO4)CN2CC(=O)Nc2c(CC)cccc2CC)cc1,cell-free assay,competition with immobilised ligand,1 µM,100
COc1cnc(Nc2cccc(S(N)(=O)=O)c2)nc1N1CCN(c2ccccc2)C(=O)C1,binding,competition with immobilised ligand,1 µM,100
Nc1cnc(N2CCc3cc(S(=O)(=O)Nc4c(F)cc(Cl)cc4F)cc(N4CCCC4=O)c32)nc1,cell-free assay,competition with immobilised ligand,1 µM,62
C[C@H]1CCN(c2nccc(-c3cnn4ncccc34)n2)C1,binding,,1 µM,100
O=C(Nc1ccc(Oc2ccc(F)cc2)cc1)N1CCc2ncccc2[C@H]1c1ccc(F)cc1,cell-free assay,competition with immobilised ligand,1 µM,93
c1cnn2ncc(-c3ccnc(N4CCC45COC5)n3)c2c1,binding,,1 µM,82
CO[C@@H](C)c1c(Nc2ccc([C@H](N(C)C(=O)C3CCS(=O)(=O)CC3)C(F)(F)F)cc2)cnc2cc(Cl)nn12,cell-free assay,competition with immobilised ligand,1 µM,80
CNC(=O)[C@@H]1CC[C@@H](n2c(-c3ccc4cnccc4c3)nc3ccc(C(=O)NCc4cccc(C(N)=O)c4)cc32)C1,binding,competition with immobilised ligand,1 µM,100
CN(C)c1ncc(F)c(-c2cnn3ncccc23)n1,binding,competition with immobilised ligand,1 µM,100
Nc1ncc2c(n1)-c1c([nH]c3ccc(C#CC4CC4)cc13)CCCC2,binding,competition with immobilised ligand,1 µM,95
